Data taken from ChEMBL document CHEMBL1140564, “Macrocyclic ureas as potent and selective Chk1 inhibitors: an improved synthesis, kinome profiling, structure-activity relationships, and preliminary pharmacokinetics” (Bioorg Med Chem Lett, 2007).
pEC50, pIC50, pKi: −log10 of the molar value. One block for each compound: values may come before it. The source made the active and inactive calls. The calls are words filed in the database; no cut-off is given here.

Assays:
NCI-H1299 = assay: Inhibition of doxorubicin-induced cell cycle arrest in H1299 cells at G2/M phase by FACS assay; assay type: functional, cell-based; details: Homo sapiens
Method in brief: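 H1299 cells treated with 500 nM doxorubicin to induce G2/M arrest, with or without inhibitor at various concentrations, up to 10 μM. Cells stained with propidium iodide and DNA content analysed by FACS. EC50 for abrogation of the Dox-induced G2/M checkpoint.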

HeLa = assay: Cytotoxicity against HeLa cells by MTS assay; assay type: functional, cell-based; details: Homo sapiens
[1] = Cell cycle arrest in H1299 cells by accumulation at G2/M phase by FACS assay; assay type: functional, cell-based; details: Homo sapiens, NCI-H1299
[2] = target: T1, Serine/threonine-protein kinase Chk1 (Homo sapiens, UniProt O14757); assay: Inhibition of Chk1
T1 sequence (O14757 whole entry): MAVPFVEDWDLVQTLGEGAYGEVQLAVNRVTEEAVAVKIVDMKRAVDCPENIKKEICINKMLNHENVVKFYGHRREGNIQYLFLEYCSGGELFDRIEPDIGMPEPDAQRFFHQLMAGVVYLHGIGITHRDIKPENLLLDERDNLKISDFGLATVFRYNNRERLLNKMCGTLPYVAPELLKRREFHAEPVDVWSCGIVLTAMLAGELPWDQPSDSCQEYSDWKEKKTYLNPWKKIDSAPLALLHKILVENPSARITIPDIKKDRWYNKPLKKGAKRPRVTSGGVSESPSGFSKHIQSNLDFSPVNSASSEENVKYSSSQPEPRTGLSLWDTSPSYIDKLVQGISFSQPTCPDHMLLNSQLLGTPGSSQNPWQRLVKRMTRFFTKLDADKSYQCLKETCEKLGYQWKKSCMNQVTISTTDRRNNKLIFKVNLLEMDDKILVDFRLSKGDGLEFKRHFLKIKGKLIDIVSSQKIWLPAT

[3] = AUC in mouse plasma at 10 mg/kg; assay type: ADME, organism-based; parameters: dose 10 mg/kg
Method in brief: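 CD-1 mice received a single intraperitoneal dose of 10 mg/kg. Plasma drug levels were followed over time, and exposure was expressed as AUC in µmol h/L.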

[4] = target: Ribosomal protein S6 kinase alpha-4 (Homo sapiens, UniProt O75676); assay: Inhibition of MSK2
[5] = Inhibition of PKA; parameters: species or system Homo sapiens
[6] = Inhibition of PKG1A; parameters: species or system Homo sapiens
[7] = target: Mitogen-activated protein kinase kinase kinase 9 (Homo sapiens, UniProt P80192); assay: Inhibition of MLK1
TAK1/TAB1 = TAK1/TAB1 (Homo sapiens, UniProt O43318); assay: Inhibition of TAK1-TAB1
SRSF protein kinase 3 = SRSF protein kinase 3 (Homo sapiens, UniProt Q9UPE1); assay: Inhibition of MSSK1
[8] = Inhibition of CMET; parameters: species or system Homo sapiens
[9] = target: Serine/threonine-protein kinase 31 (Homo sapiens, UniProt Q9BXU1); assay: Inhibition of STK31
[10] = Inhibition of AUR1; parameters: species or system Homo sapiens
[11] = Inhibition of JNK2a2; parameters: species or system Homo sapiens
[12] = target: Muscle, skeletal receptor tyrosine-protein kinase (Homo sapiens, UniProt O15146); assay: Inhibition of MUSK
[13] = Inhibition of JNK1a1; parameters: species or system Homo sapiens
[14] = target: Serine/threonine-protein kinase TBK1 (Homo sapiens, UniProt Q9UHD2); assay: Inhibition of TBK1
[15] = target: Serine/threonine-protein kinase 33 (Homo sapiens, UniProt Q9BYT3); assay: Inhibition of STK33
[16] = target: Serine/threonine-protein kinase Nek11 (Homo sapiens, UniProt Q8NG66); assay: Inhibition of NEK11
[17] = target: Serine/threonine-protein kinase DCLK2 (Homo sapiens, UniProt Q8N568); assay: Inhibition of DCAMKL2
[18] = target: Calcium/calmodulin-dependent protein kinase type IV (Homo sapiens, UniProt Q16566); assay: Inhibition of CAMK4
[19] = target: Serine/threonine-protein kinase Sgk1 (Homo sapiens, UniProt O00141); assay: Inhibition of SGK
[20] = target: Cyclin-dependent kinase 7 (Homo sapiens, UniProt P50613); assay: Inhibition of CDK7
[21] = Inhibition of PHK lambda 2; parameters: species or system Homo sapiens
[22] = Inhibition of PKG1B; parameters: species or system Homo sapiens
[23] = target: Serine/threonine-protein kinase Nek3 (Homo sapiens, UniProt P51956); assay: Inhibition of NEK3
[24] = target: Cyclin-dependent kinase 6 (Homo sapiens, UniProt Q00534); assay: Inhibition of CDK6
[25] = target: Serine/threonine-protein kinase WNK2 (Homo sapiens, UniProt Q9Y3S1); assay: Inhibition of WNK2
[26] = target: NUAK family SNF1-like kinase 1 (Homo sapiens, UniProt O60285); assay: Inhibition of ARK5
[27] = target: 5'-AMP-activated protein kinase subunit beta-1 (Homo sapiens, UniProt Q9Y478); assay: Inhibition of AMPK
[28] = target: Cyclin-dependent kinase 9 (Homo sapiens, UniProt P50750); assay: Inhibition of CDK9
[29] = Inhibition of AUR2; parameters: species or system Homo sapiens

Chain of Serine/threonine-protein kinase DCLK2 (Q8N568 whole entry): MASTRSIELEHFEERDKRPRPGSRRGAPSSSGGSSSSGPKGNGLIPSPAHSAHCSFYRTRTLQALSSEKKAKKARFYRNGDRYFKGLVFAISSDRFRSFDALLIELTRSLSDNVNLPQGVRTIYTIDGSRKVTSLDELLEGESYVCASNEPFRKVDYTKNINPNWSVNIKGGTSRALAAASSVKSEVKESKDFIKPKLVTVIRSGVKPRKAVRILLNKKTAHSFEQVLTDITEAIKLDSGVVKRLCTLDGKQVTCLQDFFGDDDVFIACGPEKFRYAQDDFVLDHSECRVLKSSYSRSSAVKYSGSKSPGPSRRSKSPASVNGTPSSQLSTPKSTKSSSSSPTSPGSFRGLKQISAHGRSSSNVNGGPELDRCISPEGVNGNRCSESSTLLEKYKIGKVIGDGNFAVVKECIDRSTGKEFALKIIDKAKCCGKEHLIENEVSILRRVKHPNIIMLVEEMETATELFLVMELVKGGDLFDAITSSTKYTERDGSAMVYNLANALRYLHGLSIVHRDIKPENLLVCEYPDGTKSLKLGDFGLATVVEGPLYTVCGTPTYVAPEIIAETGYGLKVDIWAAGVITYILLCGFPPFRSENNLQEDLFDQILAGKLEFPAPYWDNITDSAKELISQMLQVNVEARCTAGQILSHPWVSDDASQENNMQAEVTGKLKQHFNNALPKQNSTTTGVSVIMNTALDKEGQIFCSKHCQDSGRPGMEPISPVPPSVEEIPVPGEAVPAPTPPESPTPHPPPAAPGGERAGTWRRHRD
Chain of Serine/threonine-protein kinase Nek3 (P51956 whole entry): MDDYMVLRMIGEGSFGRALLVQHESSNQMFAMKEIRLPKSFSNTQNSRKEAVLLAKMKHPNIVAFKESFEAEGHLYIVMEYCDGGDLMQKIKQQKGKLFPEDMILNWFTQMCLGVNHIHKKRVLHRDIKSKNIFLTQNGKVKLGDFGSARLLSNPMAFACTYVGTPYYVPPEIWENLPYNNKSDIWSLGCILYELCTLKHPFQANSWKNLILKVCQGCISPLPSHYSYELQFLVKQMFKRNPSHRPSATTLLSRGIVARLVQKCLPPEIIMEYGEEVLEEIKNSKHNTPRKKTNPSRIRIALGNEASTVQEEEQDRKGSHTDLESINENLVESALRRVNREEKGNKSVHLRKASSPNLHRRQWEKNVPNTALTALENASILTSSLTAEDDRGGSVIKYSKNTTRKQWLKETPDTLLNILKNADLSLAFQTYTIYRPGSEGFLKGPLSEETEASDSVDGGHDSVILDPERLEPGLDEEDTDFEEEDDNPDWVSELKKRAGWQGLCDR
Chain of Serine/threonine-protein kinase Nek11 (Q8NG66 whole entry): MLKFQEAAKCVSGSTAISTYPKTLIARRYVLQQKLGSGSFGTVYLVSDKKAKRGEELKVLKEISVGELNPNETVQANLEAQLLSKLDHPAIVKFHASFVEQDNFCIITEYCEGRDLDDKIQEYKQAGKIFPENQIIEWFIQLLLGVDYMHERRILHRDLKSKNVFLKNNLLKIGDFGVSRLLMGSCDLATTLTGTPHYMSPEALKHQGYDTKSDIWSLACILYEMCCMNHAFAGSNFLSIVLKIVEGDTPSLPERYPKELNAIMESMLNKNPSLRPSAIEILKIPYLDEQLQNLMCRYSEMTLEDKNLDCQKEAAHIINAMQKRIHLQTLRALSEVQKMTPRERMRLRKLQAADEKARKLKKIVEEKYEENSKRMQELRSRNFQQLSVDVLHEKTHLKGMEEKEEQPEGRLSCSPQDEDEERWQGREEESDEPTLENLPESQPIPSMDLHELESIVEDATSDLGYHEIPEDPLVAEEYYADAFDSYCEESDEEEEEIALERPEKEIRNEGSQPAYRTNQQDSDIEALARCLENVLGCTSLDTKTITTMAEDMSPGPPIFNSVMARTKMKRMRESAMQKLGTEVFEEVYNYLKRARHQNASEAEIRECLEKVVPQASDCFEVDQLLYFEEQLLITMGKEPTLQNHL
Chain of Serine/threonine-protein kinase 31 (Q9BXU1 whole entry): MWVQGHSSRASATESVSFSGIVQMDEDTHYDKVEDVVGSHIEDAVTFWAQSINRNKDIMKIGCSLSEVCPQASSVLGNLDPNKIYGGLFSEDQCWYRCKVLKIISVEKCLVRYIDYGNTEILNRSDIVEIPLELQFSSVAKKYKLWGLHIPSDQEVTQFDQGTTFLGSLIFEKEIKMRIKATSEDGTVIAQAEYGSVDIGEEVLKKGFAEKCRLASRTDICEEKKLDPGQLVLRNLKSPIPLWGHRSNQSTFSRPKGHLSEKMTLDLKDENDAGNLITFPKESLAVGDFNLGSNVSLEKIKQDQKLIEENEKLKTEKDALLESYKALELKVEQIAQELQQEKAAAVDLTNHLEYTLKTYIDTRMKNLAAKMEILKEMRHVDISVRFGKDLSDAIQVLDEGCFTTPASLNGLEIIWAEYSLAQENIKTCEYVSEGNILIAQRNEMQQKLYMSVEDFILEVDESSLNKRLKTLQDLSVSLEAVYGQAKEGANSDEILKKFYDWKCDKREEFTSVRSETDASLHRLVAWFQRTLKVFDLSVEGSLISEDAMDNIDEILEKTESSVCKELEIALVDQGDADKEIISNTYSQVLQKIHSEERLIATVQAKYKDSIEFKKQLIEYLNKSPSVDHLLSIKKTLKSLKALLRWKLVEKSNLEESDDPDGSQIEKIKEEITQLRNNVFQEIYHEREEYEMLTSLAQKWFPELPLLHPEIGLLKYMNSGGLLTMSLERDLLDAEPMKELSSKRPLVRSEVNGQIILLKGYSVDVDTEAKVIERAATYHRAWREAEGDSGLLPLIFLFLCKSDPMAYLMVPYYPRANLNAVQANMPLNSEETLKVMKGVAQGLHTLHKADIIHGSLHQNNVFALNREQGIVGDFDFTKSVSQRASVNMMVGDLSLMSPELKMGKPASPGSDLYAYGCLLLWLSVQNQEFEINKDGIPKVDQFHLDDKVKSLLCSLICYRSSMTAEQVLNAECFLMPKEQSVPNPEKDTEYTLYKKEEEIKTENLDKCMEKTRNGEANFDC
Chain of Ribosomal protein S6 kinase alpha-4 (O75676 whole entry): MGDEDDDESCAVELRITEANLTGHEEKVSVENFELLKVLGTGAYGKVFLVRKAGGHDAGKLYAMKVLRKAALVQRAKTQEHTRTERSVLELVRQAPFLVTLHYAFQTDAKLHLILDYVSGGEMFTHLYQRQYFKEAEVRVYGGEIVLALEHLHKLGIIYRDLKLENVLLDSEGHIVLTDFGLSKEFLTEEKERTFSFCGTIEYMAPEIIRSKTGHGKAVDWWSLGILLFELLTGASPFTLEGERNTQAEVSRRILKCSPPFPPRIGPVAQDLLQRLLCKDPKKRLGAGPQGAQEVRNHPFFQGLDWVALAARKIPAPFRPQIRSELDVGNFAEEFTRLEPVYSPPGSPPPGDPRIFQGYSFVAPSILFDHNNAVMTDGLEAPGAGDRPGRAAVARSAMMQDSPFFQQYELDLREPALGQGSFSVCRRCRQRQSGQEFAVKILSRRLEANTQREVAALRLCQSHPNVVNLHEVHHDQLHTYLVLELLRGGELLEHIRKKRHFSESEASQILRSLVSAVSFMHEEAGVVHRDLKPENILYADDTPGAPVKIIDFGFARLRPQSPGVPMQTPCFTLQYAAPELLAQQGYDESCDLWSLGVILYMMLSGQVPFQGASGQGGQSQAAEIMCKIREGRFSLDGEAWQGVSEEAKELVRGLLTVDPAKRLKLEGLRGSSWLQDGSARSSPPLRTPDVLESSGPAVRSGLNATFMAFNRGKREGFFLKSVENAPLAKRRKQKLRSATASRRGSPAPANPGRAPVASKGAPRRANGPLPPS
Chain of Serine/threonine-protein kinase 33 (Q9BYT3 whole entry): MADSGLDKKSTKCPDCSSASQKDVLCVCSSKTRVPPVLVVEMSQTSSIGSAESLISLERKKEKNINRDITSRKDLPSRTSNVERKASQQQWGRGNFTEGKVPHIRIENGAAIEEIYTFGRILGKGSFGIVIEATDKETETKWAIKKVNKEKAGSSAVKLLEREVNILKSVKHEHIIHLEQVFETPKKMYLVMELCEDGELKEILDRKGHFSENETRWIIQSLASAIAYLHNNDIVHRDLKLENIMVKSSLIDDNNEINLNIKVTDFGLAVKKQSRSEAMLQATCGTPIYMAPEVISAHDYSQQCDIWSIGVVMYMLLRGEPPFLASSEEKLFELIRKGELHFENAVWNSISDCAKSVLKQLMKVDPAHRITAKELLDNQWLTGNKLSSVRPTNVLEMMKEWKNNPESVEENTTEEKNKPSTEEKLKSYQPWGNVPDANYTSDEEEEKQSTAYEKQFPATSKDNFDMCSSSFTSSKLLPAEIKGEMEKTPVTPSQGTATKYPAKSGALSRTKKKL
Chain of 5'-AMP-activated protein kinase subunit beta-1 (Q9Y478 whole entry): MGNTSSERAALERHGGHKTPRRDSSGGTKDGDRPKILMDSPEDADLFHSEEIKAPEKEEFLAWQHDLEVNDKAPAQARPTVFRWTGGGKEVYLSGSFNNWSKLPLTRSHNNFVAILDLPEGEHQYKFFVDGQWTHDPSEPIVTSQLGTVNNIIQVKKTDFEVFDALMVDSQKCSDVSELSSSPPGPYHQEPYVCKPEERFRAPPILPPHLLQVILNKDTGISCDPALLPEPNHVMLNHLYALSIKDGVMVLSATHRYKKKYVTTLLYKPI
Chain of Serine/threonine-protein kinase Sgk1 (O00141 whole entry): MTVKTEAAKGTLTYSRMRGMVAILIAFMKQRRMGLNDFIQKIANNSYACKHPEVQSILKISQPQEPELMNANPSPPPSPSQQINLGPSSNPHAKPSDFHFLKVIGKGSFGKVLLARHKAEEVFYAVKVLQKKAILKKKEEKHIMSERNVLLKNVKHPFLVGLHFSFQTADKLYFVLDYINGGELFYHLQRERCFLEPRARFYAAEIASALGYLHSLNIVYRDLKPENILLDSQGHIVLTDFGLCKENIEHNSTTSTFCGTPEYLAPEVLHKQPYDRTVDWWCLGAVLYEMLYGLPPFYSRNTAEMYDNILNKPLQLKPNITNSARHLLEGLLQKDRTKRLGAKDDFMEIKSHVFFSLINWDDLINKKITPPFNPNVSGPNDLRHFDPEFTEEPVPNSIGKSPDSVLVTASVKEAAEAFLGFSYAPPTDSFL

SMILES: N#Cc1ncc2nc1OC/C=C\COc1cc(NC(=O)c3ccncc3)c(Cl)cc1NC(=O)N2
pEC50 (NCI-H1299): < 5.00 | pEC50 (HeLa): < 4.23 | pEC50 [1]: < 5.00 | pIC50 [2]: 8.22

SMILES: N#Cc1ncc2nc1OC/C=C\COc1cc(OCCCO)c(Cl)cc1NC(=O)N2
Activity (NCI-H1299): inactive | pEC50 (HeLa): < 4.23 | Activity [1]: inactive | pIC50 [2]: 8.70

SMILES: N#Cc1ncc2nc1OCCCCOc1cc(NC(=O)OCCN3CCOCC3)c(Cl)cc1NC(=O)N2
pEC50 (NCI-H1299): < 5.00 | pEC50 (HeLa): < 4.23 | pEC50 [1]: < 5.00 | pIC50 [2]: 8.52

AUC [3]: 1.5 µM·h
SMILES: N#Cc1ncc2nc1OCCCCCOc1ccc(Cl)cc1NC(=O)N2

SMILES: N#Cc1ncc2nc1OCCCCOc1cc(NCc3cncs3)c(Cl)cc1NC(=O)N2
pKi [4]: 6.02 | pKi [5]: < 5.12 | Activity (NCI-H1299): inactive | pKi [6]: < 5.75 | pKi [7]: < 5.78 | pKi (TAK1/TAB1): < 5.79 | pKi (SRSF protein kinase 3): < 5.76 | pEC50 (HeLa): 4.23 | pKi [8]: < 5.54 | pKi [9]: < 5.84 | pKi [10]: 5.69 | pKi [11]: < 5.39 | pKi [12]: < 5.78 | pKi [13]: < 5.51 | pKi [14]: < 5.82 | pKi [15]: < 5.79 | pKi [16]: < 5.81 | pKi [17]: < 5.02 | pKi [18]: < 5.07 | pKi [19]: 5.09 | pKi [20]: < 5.82 | Activity [1]: inactive | pKi [21]: < 5.31 | pKi [22]: < 5.77 | pKi [23]: < 5.78 | pKi [24]: < 5.81 | pKi [25]: < 5.82 | pKi [26]: < 5.82 | pKi [27]: 5.81 | pKi [28]: < 5.78 | pKi [29]: 5.72

SMILES: N#Cc1ncc2nc1OCCCCOc1cc(O)c(Cl)cc1NC(=O)N2
Activity (NCI-H1299): inactive | pEC50 (HeLa): < 4.23 | Activity [1]: inactive | pIC50 [2]: 9.52

SMILES: N#Cc1ncc2nc1OC/C=C\COc1cc(N3CCOC3=O)c(Cl)cc1NC(=O)N2
Activity (NCI-H1299): inactive | pEC50 (HeLa): < 4.23 | Activity [1]: inactive | pIC50 [2]: 8.00

SMILES: N#Cc1ncc2nc1OC/C=C\COc1cc(NCCO)c(Cl)cc1NC(=O)N2
pEC50 (NCI-H1299): 5.89 | pEC50 (HeLa): < 4.23 | pEC50 [1]: < 5.00 | pIC50 [2]: 8.70

SMILES: N#Cc1ncc2nc1OCCCCOc1cc(OC(=O)N3CCC(N4CCCCC4)CC3)c(Cl)cc1NC(=O)N2
pEC50 (NCI-H1299): < 5.00 | pEC50 (HeLa): 5.55 | pEC50 [1]: < 5.00 | pIC50 [2]: 9.00

SMILES: C[C@H](N)C(=O)Nc1cc2c(cc1Cl)NC(=O)Nc1cnc(C#N)c(n1)OC/C=C\CO2
pEC50 (NCI-H1299): 7.05 | pEC50 (HeLa): < 4.23 | pEC50 [1]: < 5.00 | pIC50 [2]: 8.52

SMILES: N#Cc1ncc2nc1OC/C=C\COc1cc(OCCN3CCOCC3)c(Cl)cc1NC(=O)N2
pEC50 (NCI-H1299): < 5.00 | pEC50 (HeLa): 4.85 | pEC50 [1]: < 5.00 | pIC50 [2]: 9.00

SMILES: N#Cc1ncc2nc1OC/C=C\COc1cc(NC(=O)c3ccnc(Cl)c3)c(Cl)cc1NC(=O)N2
pEC50 (NCI-H1299): < 5.00 | pEC50 (HeLa): 5.27 | pEC50 [1]: < 5.00 | pIC50 [2]: 8.22

SMILES: N#Cc1ncc2nc1OC/C=C\COc1cc(NCc3cncs3)c(Cl)cc1NC(=O)N2
pEC50 (NCI-H1299): 6.70 | pEC50 (HeLa): 4.87 | pEC50 [1]: < 5.00 | pIC50 [2]: 8.40

SMILES: CCNc1cc2c(cc1Cl)NC(=O)Nc1cnc(C#N)c(n1)OCCCCO2
Activity (NCI-H1299): inactive | pEC50 (HeLa): < 4.23 | Activity [1]: inactive | pIC50 [2]: 8.52

SMILES: N#Cc1ncc2nc1OCCCCOc1cc(NC(=O)c3ccnc(Cl)c3)c(Cl)cc1NC(=O)N2
Activity (NCI-H1299): inactive | pEC50 (HeLa): < 4.23 | Activity [1]: inactive | pIC50 [2]: 8.40

SMILES: N#Cc1ncc2nc1OCCCCOc1ccc(Cl)cc1NC(=O)N2
pEC50 (NCI-H1299): 5.89 | pEC50 (HeLa): 4.24 | pEC50 [1]: < 5.00 | AUC [3]: 3.8 µM·h

SMILES: N#Cc1ncc2nc1OC/C=C\COc1cc(OCCCN3CCOCC3)c(Cl)cc1NC(=O)N2
pEC50 (NCI-H1299): < 5.00 | pEC50 (HeLa): 5.72 | pEC50 [1]: < 5.00 | pIC50 [2]: 9.52

SMILES: CNc1cc2c(cc1Cl)NC(=O)Nc1cnc(C#N)c(n1)OCCCCO2
pEC50 (NCI-H1299): < 5.00 | pEC50 (HeLa): < 4.23 | pEC50 [1]: < 5.00 | pIC50 [2]: 8.70
